From ChEMBL document CHEMBL3112542, “Synthesis of triazole-functionalized 2-DOS analogues and their evaluation as A-site binders” (Bioorg Med Chem Lett, 2014)
In brackets after ≈: the same amount, converted by molar mass.

Experiments:
[1] = Binding affinity to 2AP-labeled duplex RNA oligonucleotide ribosomal decoding site (unknown origin) by fluorescence spectrophotometry
Procedure, shortened: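 Decoding-site RNA model oligonucleotide with 2-aminopurine replacing flexible A1492. Binding followed by enhancement of 2AP fluorescence emission. Values averaged from 3 replicate experiments per compound (10%).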

[2] = system: Pseudomonas aeruginosa; assay: Antimicrobial activity against Pseudomonas aeruginosa ATCC 27853 after 18 hrs by microdilution method; type: functional; settings: ATCC 27853, 18 h
[3] = system: Escherichia coli; assay: Antimicrobial activity against Escherichia coli ATCC 25922 after 18 hrs by microdilution method; type: functional; settings: ATCC 25922, 18 h
[4] = system: Staphylococcus aureus; assay: Antimicrobial activity against Staphylococcus aureus ATCC 29213 after 18 hrs by microdilution method; type: functional; settings: ATCC 29213, 18 h
[5] = Binding affinity to Escherichia coli rRNA A site after 30 mins by luciferase transcription/translation assay
Procedure, shortened: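 Coupled bacterial transcription-translation run in E. coli extract. IC50 taken from 2 replicate experiments per compound, each in duplicate (14%).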

SMILES | EC50 ([1]; read-out: EC50) [µM] | MIC [2] [mg/L] | MIC [3] [mg/L] | MIC [4] [mg/L] | IC50 [5] [µM] | EC50 [1]
N[C@H]1C[C@@H]2[C@H](OCc3cnnn32)[C@@H](O)[C@@H]1O (single isomer, unassigned) | 53 | 283 (≈ 1250 µM) | 283 (≈ 1250 µM) | > 565 | 317 | 
N[C@@H]1C[C@H](N)[C@@H](O)[C@H](OCc2cn(CCO)nn2)[C@H]1OCC(=O)N1CCCCC1 | 3 | > 1000 | > 1000 | 129 (≈ 313 µM) | 730 | 
N[C@@H]1C[C@H](NC(=O)NCCO)[C@@H](O)[C@H](OCC(=O)N2CCOCC2)[C@H]1OCc1cn(CCO)nn1 | 62 | 157 (≈ 313 µM) | 235 (≈ 469 µM) | 78 (≈ 156 µM) | 22.6 | 
NCC[C@H](O)C(=O)N[C@H]1C[C@@H](N)[C@H](O)[C@@H](O)[C@@H]1O | 8.7 | > 840 | > 840 | 52.5 (≈ 199 µM) | 475 | 

Second part, the compound after the results:

EC50 ([1]; read-out: EC50) [µM] | MIC [2] [mg/L] | MIC [3] [mg/L] | MIC [4] [mg/L] | IC50 [5] [µM] | EC50 [1] | SMILES
 | > 700 | > 700 | 88 (≈ 360 µM) | 468 | Not Active | N[C@H]1C[C@@H](n2cc(CO)nn2)[C@H](O)[C@@H](O)[C@@H]1O
22.4 | > 870 | > 870 | 109 (≈ 350 µM) | 55.5 |  | NCCCC(=O)N[C@H]1C[C@@H]2[C@H](OCc3cnnn32)[C@@H](O)[C@@H]1O
0.017 | > 820 | > 820 | 102 (≈ 312 µM) | 104 |  | NCC[C@H](O)C(=O)N[C@H]1C[C@@H]2[C@H](OCc3cnnn32)[C@@H](O)[C@@H]1O
 | > 1000 | > 1000 | 60 (≈ 174 µM) | 66.5 | Not Active | NCC[C@H](O)C(=O)N[C@H]1C[C@@H](n2cc(CO)nn2)[C@H](O)[C@@H](O)[C@@H]1O
